Measured values from ChEMBL document CHEMBL3784994, “Systematic comparison of the mono-, dimethyl- and trimethyl 3-hydroxy-4(1H)-pyridones - Attempted optimization of the orally active iron chelator, deferiprone” (Eur J Med Chem, 2016).

Columns and labels:
[1] = Octanol-water partition coefficient, log P of the compound by shake-flask method; format: physicochemical
Summary of the method: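 Shake-flask partition between n-octanol and 25 mM MOPS, pH 7.4, at 25°C. Buffered solution and octanol were mixed at different ratios, stirred vigorously for 15 s, and separated by centrifugation. Aqueous UV absorbance was read before and after partition. P = (A0−A1)Vaq/(A1Vo).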

[2] = Binding affinity to iron(3) assessed as pFe3+ values after 5 mins
Summary of the method: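 Spectrophotometric titration of ligand with iron(III) in 0.1 M KCl, using a 50 mm path cuvette. KOH was added in 0.1 pH unit steps. After readings were stable (<0.001 pH unit over 3 s), there was a 5 min equilibration, then the spectrum was recorded. Constants were fitted with pHab. pFe3+ was computed at total Fe3+ 1 µM, total ligand 10 µM, pH 7.4.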

[3] = tested on: Liver microsome; test: Drug metabolism in human liver microsomes assessed as glucuronidation at 10 uM after 24 hrs by mass spectrophotometry in presence of NADPH and UDPGA; format: ADME
Summary of the method: (§1)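 Pooled mixed-gender human liver microsomes (1 mg/mL) with 10 µM hydroxypyridinone in 100 mM PBS, with NADPH and UDPGA systems. Incubated at 37°C for 24 h with gentle shaking, in triplicate; the blank omitted microsomes. Stopped with 4% phosphoric acid and internal standard added, then centrifuged. Cation-exchange SPE, then UPLC–tandem MS on C18 to identify metabolites and quantify % metabolized.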

[4] = tested on: Liver microsome; test: Drug metabolism in human liver microsomes assessed as hydroxylation at 10 uM after 24 hrs by mass spectrophotometry in presence of NADPH and UDPGA; format: ADME; summary of the method: as §1
[5] = Binding affinity to iron(3) assessed as pFe3+ values after 10 to 30 mins

Row | Structure (SMILES) | logP [1] | Activity [2] | Drug metabolism [3] | Drug metabolism [4] | Activity [5]
1 | COc1c[nH]ccc1=O | -0.85 | – | – | – | –
2 | Cc1nccc(O)c1O | -0.58 | 20.2 | metabolite_detected | metabolite_detected | –
3 | Cc1[nH]cc(C)c(=O)c1O | -0.13 | 19.2 | metabolite_detected | – | –
4 | COc1c[nH]cc(C)c1=O | -0.51 | – | – | – | –
5 | Cc1cc(=O)c(O)cn1C | -1.19 | 20.4 | metabolite_detected | – | –
6 | Cc1cn(C)cc(O)c1=O | -0.93 | 20.5 | metabolite_detected | – | –
7 | Cc1c(O)c(=O)ccn1C [DEFERIPRONE] | – | 20.7 | metabolite_detected | metabolite_detected | 20.6
8 | Cn1ccc(=O)c(O)n1 | -0.85 | – | – | – | 14.8
9 | Cc1cc(=O)c(O)c[nH]1 | -0.73 | 20.1 | – | – | –
10 | Cn1cc(O)c(=O)cn1 | -0.85 | – | – | – | 17.2
11 | Cn1ccc(=O)c(O)c1F | -0.85 | – | – | – | –
12 | COc1c[nH]cc(CN(C)C)c1=O | -0.85 | – | – | – | –
13 | Cc1cn(C)c(C)c(O)c1=O | -0.51 | 19.7 | metabolite_detected | – | –
14 | Cn1cc(O)c(=O)c(F)c1 | -0.85 | – | – | – | –
15 | Cc1cc(=O)c(F)c[nH]1 | -0.51 | – | – | – | –
16 | COc1cn(C)cc(C)c1=O | -0.85 | – | – | – | –
17 | Cc1c[nH]cc(O)c1=O | -0.59 | 20.1 | metabolite_detected | metabolite_detected | –
